Format in all cases: functional
The nature of experiment [1]: Antitumor activity against mouse EAC cells assessed as inhibition of cell viability at 100 ug/ml by Trypan blue assay. Particulars: Ehrlich. The procedure, abridged:
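EAC cells were taken by needle aspiration of ascitic fluid from preinoculated mice and diluted 1:10 in saline. Then 0.1 mL of cell suspension, 0.8 mL RPMI 1640 and 0.1 mL compound were incubated 2 h at 37 °C. Dead cells were counted by trypan blue exclusion, and % non-viable = non-viable/total cells × 100.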

The test system of experiment [2] is Aspergillus flavus. Kind of experiment: Antifungal activity against Aspergillus flavus at 5 mg/ml by agar disc diffusion method. The settings on record: read-out: DIZ. On the technique in general: In agar diffusion tests the substance spreads into inoculated agar from a disc or well.
The subject of experiment [3] is Staphylococcus aureus. Kind of experiment: Antibacterial activity against Staphylococcus aureus NCTC 7447 at 5 mg/ml after 24 hrs by agar disc diffusion method. Particulars: NCTC 7447, 24 h, read-out: DIZ. The procedure, abridged: (§1)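 Agar well-diffusion using 1 cm wells, each loaded with 100 of compound solution (5 mg/mL in DMF). Bacteria were maintained on nutrient agar and plated as a standard suspension. Plates were incubated 24 h at 35 °C, and inhibition zone diameters were measured.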

Experiment [4] has as its system Candida albicans. Kind of experiment: Antifungal activity against Candida albicans IMRU 3669 at 5 mg/ml by agar disc diffusion method. Particulars: read-out: DIZ.
The test system of experiment [5] is Micrococcus luteus. The experiment can be described thus: Antibacterial activity against Sarcina lutea ATCC 934 at 5 mg/ml after 24 hrs by agar disc diffusion method. The settings on record: ATCC 934, 24 h, read-out: DIZ. A digest of the protocol: as §1
Experiment [6] has as its system Bacillus subtilis. The experiment can be described thus: Antibacterial activity against Bacillus subtilis NCTC 1040 at 5 mg/ml after 24 hrs by agar disc diffusion method. The settings on record: NCTC 1040, 24 h, read-out: DIZ. The procedure, abridged:
as §1

Experiment [7] has as its system Escherichia coli. The experiment can be described thus: Antibacterial activity against Escherichia coli NCTC 10416 at 5 mg/ml after 24 hrs by agar disc diffusion method. The settings on record: NCTC 10416, 24 h, read-out: DIZ. A digest of the protocol: as §1

Each structure is given as a SMILES string.

The record followed here is ChEMBL document CHEMBL1782009, “Synthesis and characterization of new types of halogenated and alkylated imidazolidineiminothiones and a comparative study of their antitumor, antibacterial, and antifungal activities” (Eur J Med Chem, 2011).

In general, inhibition refers to the drop in the measured response relative to a control, in per cent. With `CSc1ccc(N2C(=N)C(=S)N(c3ccccc3)C2=O)cc1`, the inhibition at 100 µg/mL in experiment [1] came out at 1%. Further, the zone of inhibition at 5000 µg/mL is 18 mm in experiment [2]; 24 mm in experiment [3]; 24 mm in experiment [4]; 25 mm in experiment [5]; 23.5 mm in experiment [6]; 25.5 mm in experiment [7].
Turning to `CSc1ccc(N2C(=N)C(=S)N(c3ccc(I)cc3)C2=O)cc1`, in experiment [1], the inhibition at 100 µg/mL came to 10%. Moreover, the zone of inhibition at 5000 µg/mL stood at 15 mm in experiment [2]; 16.5 mm in experiment [3]; 16.5 mm in experiment [4]; 14 mm in experiment [5]; 16 mm in experiment [6]; 14.5 mm in experiment [7].
As for `COc1ccc(N2C(=N)C(=S)N(c3ccc(Br)cc3)C2=O)cc1`, in experiment [1], the inhibition at 100 µg/mL amounted to 10%. The zone of inhibition at 5000 µg/mL in experiment [2] amounted to 18 mm; in experiment [3], 13 mm; in experiment [4], 12 mm; in experiment [5] it was 19 mm; in experiment [6], 18 mm; in experiment [7] it was 16 mm.
On to `Cc1ccc(N2C(=N)C(=S)N(c3ccccc3)C2=O)cc1`, for which the inhibition at 100 µg/mL in experiment [1] was determined as 10%. Besides, the zone of inhibition at 5000 µg/mL in experiment [2] turned out to be 15 mm; in experiment [3], 21.5 mm; in experiment [4] it was 22 mm; in experiment [5] it was 18 mm; in experiment [6], 21 mm; in experiment [7], 20 mm.
Consider `Cc1ccc(N2C(=N)C(=S)N(c3ccc(Br)cc3)C2=O)cc1`, for which, in experiment [1], the inhibition at 100 µg/mL came out at 20%. For the same compound, the zone of inhibition at 5000 µg/mL in experiment [2] was determined as 15 mm; in experiment [3], 18 mm; in experiment [4], 14 mm; in experiment [5] it was 14 mm; in experiment [6], 18 mm; in experiment [7], 16.5 mm.
On to `N=C1C(=S)N(c2ccc(Br)cc2)C(=O)N1Cc1ccccc1`, for which the inhibition at 100 µg/mL in experiment [1] was found to be 45%. The zone of inhibition at 5000 µg/mL in experiment [2] was 15 mm; in experiment [3] it was 15.5 mm; in experiment [4], 17 mm; in experiment [5], 18 mm; in experiment [6], 17 mm; in experiment [7], 18.5 mm.
Take `CSc1ccc(N2C(=N)C(=S)N(c3ccc(Br)cc3)C2=O)cc1`: in experiment [1], the inhibition at 100 µg/mL turned out to be 40%. The zone of inhibition at 5000 µg/mL turned out to be 15 mm in experiment [2]; 19 mm in experiment [3]; 16 mm in experiment [4]; 15 mm in experiment [5]; 19.5 mm in experiment [6]; 15.5 mm in experiment [7].
As to `COc1ccc(N2C(=N)C(=S)N(c3ccc(Cl)cc3)C2=O)cc1`, the inhibition at 100 µg/mL in experiment [1] was found to be 0.5%. In addition, the zone of inhibition at 5000 µg/mL in experiment [2] was 17.5 mm; in experiment [3] it was 19.5 mm; in experiment [4] it was 22 mm; in experiment [5] it was 22 mm; in experiment [6], 20 mm; in experiment [7], 23.5 mm.
As to `CSc1ccc(N2C(=N)C(=S)N(c3ccc(Cl)cc3)C2=O)cc1`, the inhibition at 100 µg/mL in experiment [1] is 20%. Besides, the zone of inhibition at 5000 µg/mL in experiment [2] turned out to be 15 mm; in experiment [3], 16 mm; in experiment [4] it was 16.5 mm; in experiment [5], 15 mm; in experiment [6], 16.5 mm; in experiment [7] it was 15.5 mm.
For the compound `Cc1ccc(N2C(=N)C(=S)N(c3ccc(Cl)cc3)C2=O)cc1`, the inhibition at 100 µg/mL in experiment [1] was found to be 10%. Moreover, the zone of inhibition at 5000 µg/mL in experiment [2] was determined as 14 mm; in experiment [3], 12 mm; in experiment [4], 12 mm; in experiment [5], 21 mm; in experiment [6], 16 mm; in experiment [7] it was 17 mm.
